Experimental data published in ChEMBL document CHEMBL4819122, “Novel 4-(piperazin-1-yl)quinolin-2(1H)-one bearing thiazoles with antiproliferative activity through VEGFR-2-TK inhibition” (Bioorg Med Chem, 2021).

Columns and labels:
SN12C = test: Cytotoxicity against human SN12C assessed as growth inhibition at 10 uM by NCI protocol relative to control; type: functional; conditions: read-out: GI
Outline: (§1)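 Run by the NCI under its standard protocol: one dose of 10 μM against a sixty-line panel from nine human tumour tissues. Result given as percent growth inhibition of treated cells relative to untreated cells.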

TK-10 = test: Cytotoxicity against human TK-10 assessed as growth inhibition at 10 uM by NCI protocol relative to control; type: functional; conditions: read-out: GI; outline: as §1
SNB-75 = test: Cytotoxicity against human SNB-75 assessed as growth inhibition at 10 uM by NCI protocol relative to control; type: functional; conditions: read-out: GI; outline: as §1
HCT-15 = test: Cytotoxicity against human HCT-15 assessed as growth inhibition at 10 uM by NCI protocol relative to control; type: functional; conditions: read-out: GI
Outline: (§2)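 Run by NCI as a single-dose screen at 10 μM across the sixty-cell-line panel, which covers nine human tumour tissue types. The read-out is percent growth inhibition of treated cells relative to untreated cells.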

NCI-H226 = test: Cytotoxicity against human NCI-H226 assessed as growth inhibition at 10 uM by NCI protocol relative to control; type: functional; conditions: read-out: GI; outline: as §2
A498 = test: Cytotoxicity against human A498 assessed as growth inhibition at 10 uM by NCI protocol relative to control; type: functional; conditions: read-out: GI; outline: as §2
RXF 393 = test: Cytotoxicity against human RXF 393 assessed as growth inhibition at 10 uM by NCI protocol relative to control; type: functional; conditions: read-out: GI; outline: as §2
HCC 2998 = test: Cytotoxicity against human HCC-2998 assessed as growth inhibition at 10 uM by NCI protocol relative to control; type: functional; conditions: read-out: GI; outline: as §2
MDA-MB-468 = test: Cytotoxicity against human MDA-MB-468 assessed as growth inhibition at 10 uM by NCI protocol relative to control; type: functional; conditions: read-out: GI; outline: as §2
HOP-92 = test: Cytotoxicity against human HOP-92 assessed as growth inhibition at 10 uM by NCI protocol relative to control; type: functional; conditions: read-out: GI; outline: as §2
SK-MEL-28 = test: Cytotoxicity against human SK-MEL-28 assessed as growth inhibition at 10 uM by NCI protocol relative to control; type: functional; conditions: read-out: GI; outline: as §2
COLO 205 = test: Cytotoxicity against human COLO 205 assessed as growth inhibition at 10 uM by NCI protocol relative to control; type: functional; conditions: read-out: GI; outline: as §2
NCI-H522 = test: Cytotoxicity against human NCI-H522 assessed as growth inhibition at 10 uM by NCI protocol relative to control; type: functional; conditions: read-out: GI; outline: as §2
SK-MEL-5 = test: Cytotoxicity against human SK-MEL-5 assessed as growth inhibition at 10 uM by NCI protocol relative to control; type: functional; conditions: read-out: GI; outline: as §2
IGROV-1 = test: Cytotoxicity against human IGROVI assessed as growth inhibition at 10 uM by NCI protocol relative to control; type: functional; conditions: read-out: GI; outline: as §2
SF-295 = test: Cytotoxicity against human SF-295 assessed as growth inhibition at 10 uM by NCI protocol relative to control; type: functional; conditions: read-out: GI; outline: as §2
DU-145 = test: Cytotoxicity against human DU-145 assessed as growth inhibition at 10 uM by NCI protocol relative to control; type: functional; conditions: read-out: GI; outline: as §2
BT-549 = test: Cytotoxicity against human BT-549 assessed as growth inhibition at 10 uM by NCI protocol relative to control; type: functional; conditions: read-out: GI; outline: as §2
786-0 = test: Cytotoxicity against human 786-0 assessed as growth inhibition at 10 uM by NCI protocol relative to control; type: functional; conditions: read-out: GI; outline: as §2
SR = test: Cytotoxicity against human SR assessed as growth inhibition at 10 uM by NCI protocol relative to control; type: functional; conditions: read-out: GI; outline: as §1
U-251 = test: Cytotoxicity against human U251 assessed as growth inhibition at 10 uM by NCI protocol relative to control; type: functional; conditions: read-out: GI; outline: as §1
HT-29 = test: Cytotoxicity against human HT29 assessed as growth inhibition at 10 uM by NCI protocol relative to control; type: functional; conditions: read-out: GI; outline: as §2
NCI-H322M = test: Cytotoxicity against human NCI-H322M assessed as growth inhibition at 10 uM by NCI protocol relative to control; type: functional; conditions: read-out: GI; outline: as §2
SK-OV-3 = test: Cytotoxicity against human SK-OV-3 assessed as growth inhibition at 10 uM by NCI protocol relative to control; type: functional; conditions: read-out: GI; outline: as §2
T47D [1] = test: Cytotoxicity against human T47D cells assessed as reduction in cell viability after 3 hrs by MTT assay
HL-60 = test: Cytotoxicity against human HL60 assessed as growth inhibition at 10 uM by NCI protocol relative to control; type: functional; conditions: read-out: GI; outline: as §2
UACC-257 = test: Cytotoxicity against human UACC-257 assessed as growth inhibition at 10 uM by NCI protocol relative to control; type: functional; conditions: read-out: GI; outline: as §1
A549 = test: Cytotoxicity against human A549 assessed as growth inhibition at 10 uM by NCI protocol relative to control; type: functional; conditions: read-out: GI; outline: as §2
T47D [2] = test: Cytotoxicity against human T-47D assessed as growth inhibition at 10 uM by NCI protocol relative to control; type: functional; conditions: read-out: GI; outline: as §1
NCI-H460 = test: Cytotoxicity against human NCI-H460 assessed as growth inhibition at 10 uM by NCI protocol relative to control; type: functional; conditions: read-out: GI; outline: as §2
EKVX = test: Cytotoxicity against human EKVX assessed as growth inhibition at 10 uM by NCI protocol relative to control; type: functional; conditions: read-out: GI; outline: as §2
NCI-H23 = test: Cytotoxicity against human NCI-H23 assessed as growth inhibition at 10 uM by NCI protocol relative to control; type: functional; conditions: read-out: GI; outline: as §2
OVCAR-3 = test: Cytotoxicity against human OVCAR-3 assessed as growth inhibition at 10 uM by NCI protocol relative to control; type: functional; conditions: read-out: GI; outline: as §2
UO-31 = test: Cytotoxicity against human UO31 assessed as growth inhibition at 10 uM by NCI protocol relative to control; type: functional; conditions: read-out: GI; outline: as §1
NCI/ADR-RES = test: Cytotoxicity against human NCl/ADR-RES assessed as growth inhibition at 10 uM by NCI protocol relative to control; type: functional; conditions: read-out: GI; outline: as §2
CAKI-1 = test: Cytotoxicity against human Caki1 assessed as growth inhibition at 10 uM by NCI protocol relative to control; type: functional; conditions: read-out: GI; outline: as §2
M14 = test: Cytotoxicity against human M14 assessed as growth inhibition at 10 uM by NCI protocol relative to control; type: functional; conditions: read-out: GI; outline: as §2
KM12 = test: Cytotoxicity against human KM12 assessed as growth inhibition at 10 uM by NCI protocol relative to control; type: functional; conditions: read-out: GI; outline: as §2
LOX IMVI = test: Cytotoxicity against human LOX IMVI assessed as growth inhibition at 10 uM by NCI protocol relative to control; type: functional; conditions: read-out: GI; outline: as §2
Malme-3M = test: Cytotoxicity against human MALME-3M assessed as growth inhibition at 10 uM by NCI protocol relative to control; type: functional; conditions: read-out: GI; outline: as §2
PC-3 = test: Cytotoxicity against human PC3 assessed as growth inhibition at 10 uM by NCI protocol relative to control; type: functional; conditions: read-out: GI; outline: as §2
K562 = test: Cytotoxicity against human K-562 assessed as growth inhibition at 10 uM by NCI protocol relative to control; type: functional; conditions: read-out: GI; outline: as §2

O=C(CN1CCN(c2cc(=O)[nH]c3ccc(F)cc23)CC1)Nc1nc(-c2ccc(Cl)cc2)cs1
inhibition of growth at 10 µM (SN12C): 36.2% | inhibition of growth at 10 µM (TK-10): 34.3% | inhibition of growth at 10 µM (SNB-75): 46.2% | inhibition of growth at 10 µM (HCT-15): 34.9% | inhibition of growth at 10 µM (NCI-H226): 12.6% | inhibition of growth at 10 µM (A498): 60.5% | inhibition of growth at 10 µM (RXF 393): 37.6% | inhibition of growth at 10 µM (HCC 2998): 30.9% | inhibition of growth at 10 µM (MDA-MB-468): 51.4% | inhibition of growth at 10 µM (HOP-92): 29.7% | inhibition of growth at 10 µM (SK-MEL-28): 17.3% | inhibition of growth at 10 µM (COLO 205): 14.5% | inhibition of growth at 10 µM (NCI-H522): 25.9% | inhibition of growth at 10 µM (SK-MEL-5): 34.6% | inhibition of growth at 10 µM (IGROV-1): 50.8% | inhibition of growth at 10 µM (SF-295): 20.4% | inhibition of growth at 10 µM (DU-145): 41.1% | inhibition of growth at 10 µM (BT-549): 27.5% | inhibition of growth at 10 µM (786-0): 32.8% | inhibition of growth at 10 µM (SR): 29.1% | inhibition of growth at 10 µM (U-251): 37.3% | inhibition of growth at 10 µM (HT-29): 25.6% | inhibition of growth at 10 µM (NCI-H322M): 21.3% | inhibition of growth at 10 µM (SK-OV-3): 11.9% | IC50 (T47D [1]): 2.73 µM | inhibition of growth at 10 µM (HL-60): 38.3% | inhibition of growth at 10 µM (UACC-257): 31.3% | inhibition of growth at 10 µM (A549): 44.4% | inhibition of growth at 10 µM (T47D [2]): 73.2% | inhibition of growth at 10 µM (NCI-H460): 18.1% | inhibition of growth at 10 µM (EKVX): 43.3% | inhibition of growth at 10 µM (NCI-H23): 28.8% | inhibition of growth at 10 µM (OVCAR-3): 16.9% | inhibition of growth at 10 µM (UO-31): 38% | inhibition of growth at 10 µM (NCI/ADR-RES): 41.9% | inhibition of growth at 10 µM (CAKI-1): 55.5% | inhibition of growth at 10 µM (M14): 30.6% | inhibition of growth at 10 µM (KM12): 30.1% | inhibition of growth at 10 µM (LOX IMVI): 21.8% | inhibition of growth at 10 µM (Malme-3M): 43.3% | inhibition of growth at 10 µM (PC-3): 45.1% | inhibition of growth at 10 µM (K562): 44.8%
